Reference: ChEMBL document CHEMBL1127691, “Discovery, synthesis, and bioactivity of bis(heteroaryl)piperazines. 1. A novel class of non-nucleoside HIV-1 reverse transcriptase inhibitors” (J Med Chem, 1994)

Key:
[1] = system: Human immunodeficiency virus 1; assay: Effective antiviral dose required to block the spread of HIV-1D34 infection in human peripheral blood mononuclear cells; type: functional; settings: read-out: ED50 (the source's name)
Summary of the method: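 PBMC (1 × 10^6 cells) infected with HIV-1 D34 inoculum containing 1 ng p24, cultured at 37 °C in 5% CO2. Replication read as supernatant p24 at day 4. ED50 = 50% effective antiviral dose, estimated in some cases.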

[2] = Tested for the drug concentration required to decrease […] infected human peripheral blood mononuclear cell viability compared to uninfected controls; type: functional
Summary of the method: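 Uninfected and HIV-1 D34-infected PBMC at 37 °C, 5% CO2. Viability taken from mitogen-stimulated cell proliferation. CC50 is the concentration lowering viability relative to uninfected controls; mostly estimated.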

[3] = target: Human immunodeficiency virus type 1 reverse transcriptase (Human immunodeficiency virus 1) (UniProt Q72547); assay: In vitro inhibitory activity against HIV-1 reverse transcriptase at 100 uM
Summary of the method: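 Recombinant HIV-1 RT (p51/p66 heterodimer, 90–95% pure, 0.0274 μM) with poly(rA) 10 μg/mL and (dT)10 primer 5 μg/mL; 8 μM α-35S-dTTP, 50 mM Tris-HCl pH 8.3, 10 mM MgCl2, 60 mM NaCl, 20 mM DTT, 0.05% NP-40. 37 °C, 15 min; TCA-precipitated label counted on filters. Percent inhibition at 100 μM, mean of at least two determinations.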

[4] = system: MT2; assay: Tested for the drug concentration required to decrease HIV-1IIIb infected MT-2 cell viability compared to uninfected controls; type: functional; settings: Homo sapiens
Summary of the method: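 MT-2 cells with HIV-1 IIIb (MOI 0.001), 4-day culture. Viability by trypan blue exclusion. CC50 is the concentration lowering viability relative to uninfected controls; mostly estimated.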

[5] = system: MT2; assay: Effective antiviral dose required to block the spread of HIV-1 IIIb infection in MT-2 cells by monitoring the formation of syncytia; type: functional; settings: Homo sapiens, read-out: ED50 (the source's name)
Summary of the method: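 MT-2 cells infected with HIV-1 IIIb at MOI 0.001, held at 37 °C in 5% CO2. Syncytium formation scored 4 days post-infection, at peak cytopathic effect. ED50 is the dose giving 50% reduction in syncytia; some values were estimated, and ">" means 50% was not reached at the top concentration.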

[6] = Selective index is the ratio of inhibitory concentrations of cellular DNA polymerase alpha to HIV-1 reverse transcriptase
Summary of the method: (§1)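 Index = IC50 for cellular DNA polymerase α or δ divided by IC50 for HIV-1 RT. RT IC50 measured with recombinant RT and poly(rA):oligo(dT)10 template:primer.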

[7] = Selective index is the ratio of inhibitory concentrations of cellular DNA polymerase delta to HIV-1 reverse transcriptase; summary of the method: as §1

SMILES	EC50 [1] [µM]	CC50 [2] [µM]	inhibition [3] [%]	other results
CCNc1cccnc1N1CCN(C(=O)c2cc3ccccc3s2)CC1	10	~100	50	
CC(C)Nc1ccc(N2CCN(C(=O)c3ccc4[nH]ccc4c3)CC2)nc1			0	
CCNc1cccnc1N1CCN(C(=O)c2ccc3ccccc3c2)CC1	10	> 10	74	
CNc1cccnc1N1CCN(C(=O)c2cc3ccccc3[nH]2)CC1	~1	> 10	85	
CC(C)C(=O)c1cccnc1N1CCN(C(=O)c2cc3ccccc3[nH]2)CC1			26	
COc1c(C)cc(CN2CCN(c3ncccn3)CC2)cc1C			0	
CCNc1cccnc1N1CCN(C(=O)c2ccc[nH]2)CC1	> 1	> 100	87	
CC(C)NCc1cccnc1N1CCN(C(=O)c2cc3ccccc3[nH]2)CC1			0	
CCNc1cccnc1N1CCN(C(=O)c2cccc3cc[nH]c23)CC1	1	> 100	87	
CCNc1cccnc1N1CCN(C(=O)c2cc3cc(OC)ccc3[nH]2)CC1.CS(=O)(=O)O [ATEVIRDINE SULPHATE]	0.001		92	CC50 [4]: > 20 µM; EC50 [5]: < 0.2 µM; Selectivity index [6]: 200; Selectivity index [7]: 1500
CCN(CC)c1cccnc1N1CCN(C(=O)c2cc3ccccc3[nH]2)CC1	1	> 10	69	
O=C(c1cc2ccccc2[nH]1)N1CCN(c2ncccc2NCc2ccccc2)CC1			14	
CCNc1cccc(N2CCN(C(=O)c3ccc4[nH]ccc4c3)CC2)n1			0	
COc1ccc2[nH]c(C(=O)N3CCN(c4ncccc4NC(C)C)CC3)cc2c1	0.001		97	CC50 [4]: > 25 µM; EC50 [5]: 0.3 µM; Selectivity index [6]: 1500; Selectivity index [7]: 8000
Cc1cn([C@H]2C[C@H](N=[N+]=[N-])[C@@H](CO)O2)c(=O)[nH]c1=O [ZIDOVUDINE]	0.001	10		CC50 [4]: 123 µM; EC50 [5]: 0.07 µM
CC(C)Nc1ccccc1N1CCN(C(=O)c2cc3ccccc3[nH]2)CC1			87	
CNC(=O)c1cccnc1N1CCN(C(=O)c2cc3ccccc3[nH]2)CC1			0	
CC(C)(C)NC(=O)c1cccnc1N1CCN(C(=O)c2cc3ccccc3[nH]2)CC1			50	
O=C(c1cc2ccccc2[nH]1)N1CCN(c2ncccc2NCC2CC2)CC1	0.01	> 100	71	
CCCNc1cccnc1N1CCN(Cc2cc(C)c(OC)c(C)c2)CC1			60	
CCCNc1cccnc1N1CCN(C(=O)c2cc3ccccc3[nH]2)CC1	0.1	> 100	64	
COc1c(C)cc(CN2CCN(c3ncccc3NC(C)C)CC2)cc1C	1	~10	84	
N#Cc1cccnc1N1CCN(C(=O)c2cc3ccccc3[nH]2)CC1			5	

SMILES	EC50 [1] [µM]	CC50 [2] [µM]	inhibition [3] [%]	other results
CCNc1cccnc1N1CCN(C(=O)c2cccs2)CC1	~10	> 100	60	
CCNc1ccccc1N1CCN(C(=O)c2cc3ccccc3[nH]2)CC1	1	> 100	78	
CC(C)(C)C(=O)c1cccnc1N1CCN(C(=O)c2cc3ccccc3[nH]2)CC1			58	
CCOC(=O)c1cccnc1N1CCN(C(=O)c2cc3ccccc3[nH]2)CC1			68	
CCNc1cccnc1N1CCN(C(=O)c2nc3ccccc3[nH]2)CC1	10	> 10	69	
COc1ccc2[nH]c(C(=O)N3CCN(c4ncccc4NC(C)(C)C)CC3)cc2c1	0.01		86	CC50 [4]: > 22 µM; EC50 [5]: 0.22 µM; Selectivity index [6]: > 83; Selectivity index [7]: > 83
COC(=O)c1cccnc1N1CCN(C(=O)c2cc3ccccc3[nH]2)CC1			82	
CCNc1cccnc1N1CCN(C(=O)c2cc3ccccc3oc2=O)CC1			16	
CCOc1ccccc1N1CCN(Cc2cc(C)c(OC)c(C)c2)CC1			0	
CC(C)(C)Nc1cccnc1N1CCN(C(=O)c2cc3cc(F)ccc3[nH]2)CC1	0.01		89	CC50 [4]: > 23 µM; EC50 [5]: 0.23 µM; Selectivity index [6]: 233; Selectivity index [7]: 1670
CC(=O)c1cccnc1N1CCN(C(=O)c2cc3ccccc3[nH]2)CC1			30	
CCNc1cccnc1N1CCN(C(=O)c2cc3c(C)c(OC)c(C)c(C)c3[nH]2)CC1	> 10	> 10	63	
CCC(=O)c1cccnc1N1CCN(C(=O)c2cc3ccccc3[nH]2)CC1			40	
O=C(c1cc2ccccc2[nH]1)N1CCN(c2ncccc2[N+](=O)[O-])CC1			5	
CCNc1cccnc1N1CCN(C(=O)c2cc(C)c(OC)c(C)c2)CC1	1	> 100	69	
N#Cc1ccccc1N1CCN(C(=O)c2cc3ccccc3[nH]2)CC1			0	
CCNc1cccnc1N1CCN(C(=O)c2cccc3[nH]ccc23)CC1			28	
Nc1cccnc1N1CCN(C(=O)c2cc3ccccc3[nH]2)CC1	> 10	> 100	20	
CC(=O)Nc1cccnc1N1CCN(C(=O)c2cc3ccccc3[nH]2)CC1	> 10	> 100	0	
CC(C)Nc1cc(C(F)(F)F)ccc1N1CCN(C(=O)c2cc3ccccc3[nH]2)CC1	~1	> 10	22	
CC(C)Nc1cc(F)ccc1N1CCN(C(=O)c2cc3ccccc3[nH]2)CC1	0.1	> 10	83	
CCc1ccccc1N1CCN(C(=O)c2cc3ccccc3[nH]2)CC1			0	
CCNc1cccnc1N1CCN(C(=O)c2cc3ccccc3o2)CC1	10	> 10	37	

SMILES	EC50 [1] [µM]	CC50 [2] [µM]	inhibition [3] [%]	other results
CCNc1cccnc1N1CCN(C(=O)c2cnccn2)CC1			0	
CCOc1ccccc1N1CCN(C(=O)c2cc(C)c(OC)c(C)c2)CC1	> 1	< 10	0	
COc1c(C)cc(C(=O)N2CCN(c3ccccn3)CC2)cc1C	> 10	> 100	5	
CCN(C(C)=O)c1cccnc1N1CCN(C(=O)c2cc3ccccc3[nH]2)CC1			8	
CCC(CC)Nc1cccnc1N1CCN(C(=O)c2cc3ccccc3[nH]2)CC1	0.1	> 10	82	
COc1ccc(N2CCN(C(=O)c3cc4ccccc4[nH]3)CC2)c(OC)c1			7	
COc1ccccc1N1CCN(C(=O)c2cc3ccccc3[nH]2)CC1			33	
CCNc1cccnc1N1CCN(C(=O)c2ccc3[nH]ccc3c2)CC1	~10	> 100	45	
CC(C)Nc1ccc(F)cc1N1CCN(C(=O)c2cc3ccccc3[nH]2)CC1	0.1	> 100	77	
CCNc1cccnc1N1CCN(C(=O)c2ccco2)CC1	> 10	> 100	39	
CCNc1cccnc1N1CCN(C(=O)c2ccc3ccccc3n2)CC1			0	
CCOc1ccccc1N1CCN(C(=O)c2cc3ccccc3[nH]2)CC1	> 1	< 10	76	
COc1c(C)cc(C(=O)N2CCN(c3ncccc3NC(C)C)CC2)cc1C	0.1	> 10	78	
CCNc1cccnc1N1CCN(C(=O)c2nc3ccccc3o2)CC1			0	
CCNc1cccnc1N1CCN(C(=O)c2cnc3ccccc3c2)CC1			14	
CCNc1cccnc1N1CCN(C(=O)c2nc3ccccc3s2)CC1			0	
CC(C)Nc1cnnc(N2CCN(C(=O)c3ccc4[nH]ccc4c3)CC2)c1			39	
CCC(C)Nc1cccnc1N1CCN(C(=O)c2cc3ccccc3[nH]2)CC1 (configuration not stated)	0.01	> 10	95	
CCNc1cccnc1N1CCN(Cc2cc3ccccc3[nH]2)CC1	1		64	
COc1c(C)cc(CN2CCN(c3ccccn3)CC2)cc1C	> 10	> 100	0	
O=C(c1cc2ccccc2[nH]1)N1CCN(c2ncccc2NCC(F)(F)F)CC1	1	> 10	40	
CCNc1cccnc1N1CCN(C(=O)c2c[nH]c3ccccc23)CC1			22	
